Assay results pooled from the literature.
Compare with care: the assays were run in different laboratories.
Read-out: cell growth or viability

CC1=C(O)C(=O)C=C2C1=CC=C1[C@@]2(C)CC[C@@]2(C)[C@@H]3C[C@](C)(C(=O)OCCCCCCO)CC[C@]3(C)CC[C@]12C  IC50 (MGC-803; MTT; 48 h): 390 nM
CC(C)[C@H](N)C(=O)N1CCC[C@H]1B(O)O  IC50 (Kasumi 1; ATP luminescence; 48 h): > 60000 nM
Cc1cccc(Nc2ccccc2C(=O)O)c1C  IC50 (mouse Peritoneal macrophage; crystal violet; 72 h): > 200000 nM
Cc1cccc(-n2ncc(Br)c(Br)c2=O)c1  IC50 (NCI-H2030; resazurin; 96 h): 370 nM
CC[C@@H](C)[C@H](N)C(=O)N1Cc2ccccc2C1  IC50 (Kasumi 1; ATP luminescence; 48 h): > 60000 nM
COc1cccc2c1C(=O)c1c(O)c3c(c(O)c1C2=O)C[C@@](O)(C(=O)CO)C[C@@H]3O[C@H]1C[C@H](N)[C@H](O)[C@H](C)O1  IC50 (ECa-109; MTT; 48 h): 170 nM
C[C@@H]1CCO[C@H]2Cn3cc(C(=O)NCc4ccc(F)cc4F)c(=O)c(O)c3C(=O)N12  IC50 (COS-7; ATP luminescence): 360000 nM
CC1=C(O)C(=O)C=C2C1=CC=C1[C@@]2(C)CC[C@@]2(C)[C@@H]3C[C@](C)(C(=O)OCCO)CC[C@]3(C)CC[C@]12C  IC50 (MGC-803; MTT; 48 h): 370 nM
O=c1[nH]c(=O)n([C@H]2C[C@H](O)[C@@H](CO)O2)cc1F  IC50 (FM3A/0; MTT; 72 h): 3.2 nM
CC(C)n1c(/C=C/C(O)CC(O)CC(=O)O)c(-c2ccc(F)cc2)c2ccccc21 (stereo not drawn)  IC50 (SW480; SRB; 72 h): 4.24 µg/mL
CCc1c2c(nc3ccc(O)cc13)-c1cc3c(c(=O)n1C2)COC(=O)[C@]3(O)CC  IC50 (COS-7; ATP luminescence): 131000 nM
CC1=C(O)C(=O)C=C2C1=CC=C1[C@@]2(C)CC[C@@]2(C)[C@@H]3C[C@](C)(C(=O)OCCCCCCCO)CC[C@]3(C)CC[C@]12C  IC50 (MGC-803; MTT; 48 h): 400 nM
CC1(C)[C@@H](O)CC[C@]2(C)[C@H]3C(=O)C=C4[C@@H]5C[C@@](C)(C(=O)O)CC[C@]5(C)CC[C@@]4(C)[C@]3(C)CC[C@@H]12  IC50 (ECa-109; MTT; 48 h): 19000 nM
OCc1ccc2c(c1C#Cc1ccc(O)cc1)C(c1ccc(O)cc1)(c1ccc(O)cc1)c1cc(O)ccc1-2  IC50 (MGC-803; MTT; 48 h): > 50000 nM
Nc1ccn([C@@H]2O[C@H](CO)[C@@H](O)C2(F)F)c(=O)n1  IC50 (143B; resazurin; 72 h): 8.9 nM
CC1=C(O)C(=O)C=C2C1=CC=C1[C@@]2(C)CC[C@@]2(C)[C@@H]3C[C@](C)(C(=O)OCCCN4C(=O)C5C=CC=CC5C4=O)CC[C@]3(C)CC[C@]12C (stereo partly drawn)  IC50 (MGC-803; MTT; 48 h): 390 nM
Cc1ccc(C(=O)N(CCCN)[C@@H](c2nc3cc(Cl)ccc3c(=O)n2Cc2ccccc2)C(C)C)cc1  IC50 (MM1.S; ATP luminescence; 72 h): 12.6 nM
CC1=C(O)C(=O)C=C2C1=CC=C1[C@@]2(C)CC[C@@]2(C)[C@@H]3C[C@](C)(C(=O)OCCCOc4ccccc4)CC[C@]3(C)CC[C@]12C  IC50 (MGC-803; MTT; 48 h): 460 nM
C#C[C@@]1(O)[C@@H](CO)O[C@@H](n2ccc(N)nc2=O)[C@@H]1O  IC50 (FM3A/0; MTT; 72 h): 1.6 nM
CC1=C(O)C(=O)C=C2C1=CC=C1[C@@]2(C)CC[C@@]2(C)[C@@H]3C[C@](C)(C(=O)OCCCCCO)CC[C@]3(C)CC[C@]12C  IC50 (MGC-803; MTT; 48 h): 320 nM
CC(C)C[C@H](NC(=O)[C@H](Cc1ccccc1)NC(=O)c1cnccn1)B(O)O  IC50 (NCI-N87; ATP luminescence): 9.1 nM
